Assay results: ChEMBL document CHEMBL2040797, “Synthesis of benzimidazoles bearing oxadiazole nucleus as anticancer agents” (2012)

Assays:
Assay type in all cases: functional
OVCAR-5 [1] = assay: Cytotoxicity against human OVCAR5 cells after 48 hrs by sulforhodamine B assay; settings: OVCAR-5, 48 h
Outline: (§1)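 NCI 60-panel screen. Cells were grown in RPMI 1640 with 5% FBS and L-glutamine and plated at 5000–40,000 cells/well according to doubling time. They were preincubated 24 h at 37 °C, 5% CO2, then exposed 48 h to five 10-fold dilutions. Adherent cells were fixed with cold TCA, final 10%; suspension cells were fixed after settling. Cells were stained with 0.4% SRB and read at 515 nm. Tz/C/Ti growth curves gave GI50, TGI and LC50.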

SF-539 [2] = assay: Growth inhibition of human SF539 cells at 10 uM after 48 hrs by sulforhodamine B assay; settings: SF-539, 48 h, read-out: GI
Outline: (§2)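 NCI one-dose primary screen at 10 (printed mM) across the 60-line panel. Cells in RPMI 1640 with 5% FBS and 2 mM L-glutamine, plated at 5000–40,000 cells/well and incubated 24 h before dosing. Exposure 48 h at 37 °C, 5% CO2. Adherent cells were fixed with cold TCA, suspension cells fixed after settling. SRB stain, absorbance 515 nm. Reported as percent growth of treated cells relative to control.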

LOX IMVI = assay: Growth inhibition of human LOXIMVI cells at 10 uM after 48 hrs by sulforhodamine B assay; settings: read-out: GI; outline: as §2
UACC-62 [3] = assay: Cytotoxicity against human UACC62 cells after 48 hrs by sulforhodamine B assay; settings: UACC-62, 48 h
Outline: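 NCI 60 panel five-dose screen. Cells in RPMI 1640 with 5% FBS and 2 mM L-glutamine, plated at 5000–40,000 cells/well and preincubated 24 h. Compounds were tested at five 10-fold concentrations (0.01–100) for 48 h at 37 °C, 5% CO2. Cells were fixed with TCA and stained with SRB, absorbance 515 nm. GI50, TGI and LC50 were taken from % growth curves against time-zero and control.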

HOP-92 [4] = assay: Cytotoxicity against human HOP92 cells after 48 hrs by sulforhodamine B assay; settings: HOP-92, 48 h; outline: as §1
MOLT-4 = assay: Cytotoxicity against human MOLT4 cells after 48 hrs by sulforhodamine B assay; settings: MOLT-4, 48 h; outline: as §1
Malme-3M = assay: Growth inhibition of human MALME-3M cells at 10 uM after 48 hrs by sulforhodamine B assay; settings: read-out: GI; outline: as §2
SNB-19 = assay: Growth inhibition of human SNB19 cells at 10 uM after 48 hrs by sulforhodamine B assay; settings: SNB-19, 48 h, read-out: GI
Outline: (§3)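 NCI-60 single-dose screen. Cells grown in RPMI 1640 with 5% FBS and L-glutamine, plated at 5000–40,000 cells/well by doubling time, and preincubated 24 h at 37 °C, 5% CO2. Compound stocks in DMSO, added at one concentration, then incubated 48 h. Adherent cells fixed with cold TCA (10% final), stained with 0.4% SRB, dye solubilized in 10 mM Tris base, A515 read. Reported as percent growth relative to untreated control.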

SF-539 [5] = assay: Cytotoxicity against human SF539 cells after 48 hrs by sulforhodamine B assay; settings: SF-539, 48 h; outline: as §1
NCI-H522 = assay: Growth inhibition of human NCI-H522 cells at 10 uM after 48 hrs by sulforhodamine B assay; settings: NCI-H522, 48 h, read-out: GI; outline: as §2
KM12 = assay: Cytotoxicity against human KM12 cells after 48 hrs by sulforhodamine B assay; settings: KM12, 48 h; outline: as §1
RPMI-8226 = assay: Growth inhibition of human RPMI8226 cells at 10 uM after 48 hrs by sulforhodamine B assay; settings: RPMI-8226, 48 h, read-out: GI; outline: as §2
NCI-H23 = assay: Cytotoxicity against human NCI-H23 cells after 48 hrs by sulforhodamine B assay; settings: NCI-H23, 48 h; outline: as §1
ACHN = assay: Growth inhibition of human ACHN cells at 10 uM after 48 hrs by sulforhodamine B assay; settings: read-out: GI; outline: as §2
NCI-H460 = assay: Cytotoxicity against human NCI-H460 cells after 48 hrs by sulforhodamine B assay; settings: NCI-H460, 48 h; outline: as §1
HCT-116 [6] = assay: Growth inhibition of human HCT116 cells at 10 uM after 48 hrs by sulforhodamine B assay; settings: HCT-116, 48 h, read-out: GI; outline: as §2
OVCAR-5 [7] = assay: Growth inhibition of human OVCAR5 cells at 10 uM after 48 hrs by sulforhodamine B assay; settings: OVCAR-5, 48 h, read-out: GI; outline: as §2
HCT-116 [8] = assay: Cytotoxicity against human HCT116 cells after 48 hrs by sulforhodamine B assay; settings: HCT-116, 48 h; outline: as §1
HOP-92 [9] = assay: Growth inhibition of human HOP92 cells at 10 uM after 48 hrs by sulforhodamine B assay; settings: HOP-92, 48 h, read-out: GI; outline: as §2
T47D = assay: Growth inhibition of human T47D cells at 10 uM after 48 hrs by sulforhodamine B assay; settings: read-out: GI; outline: as §3
SK-MEL-28 = assay: Growth inhibition of human SK-MEL-28 cells at 10 uM after 48 hrs by sulforhodamine B assay; settings: SK-MEL-28, 48 h, read-out: GI; outline: as §3
SF-295 = assay: Cytotoxicity against human SF295 cells after 48 hrs by sulforhodamine B assay; settings: SF-295, 48 h; outline: as §1
UACC-62 [10] = assay: Growth inhibition of human UACC62 cells at 10 uM after 48 hrs by sulforhodamine B assay; settings: UACC-62, 48 h, read-out: GI; outline: as §3
MDA-MB-435 = assay: Growth inhibition of human MDA-MB-435 cells at 10 uM after 48 hrs by sulforhodamine B assay; settings: MDA-MB-435, 48 h, read-out: GI; outline: as §2
A549 = assay: Growth inhibition of human A549 cells at 10 uM after 48 hrs by sulforhodamine B assay; settings: A549, 48 h, read-out: GI; outline: as §2
DU-145 = assay: Growth inhibition of human DU145 cells at 10 uM after 48 hrs by sulforhodamine B assay; settings: DU-145, 48 h, read-out: GI; outline: as §2
SK-OV-3 = assay: Growth inhibition of human SKOV3 cells at 10 uM after 48 hrs by sulforhodamine B assay; settings: SK-OV-3, 48 h, read-out: GI; outline: as §3
PC-3 = assay: Cytotoxicity against human PC3 cells after 48 hrs by sulforhodamine B assay; settings: PC-3, 48 h; outline: as §1
[11] = read-out: LC50 (the source's name)

In the case of `O=C(CCc1nnc(-c2ccc(Cl)cc2Cl)o1)c1nc2ccccc2[nH]1`, the GI50 (OVCAR-5 [1]) was 7.82 µM, the TGI (OVCAR-5 [1]) was 100 µM and the CC50 (OVCAR-5 [1]; [11]) was 100 µM. The inhibition of growth at 10 µM (SF-539 [2]) was 4.76%, the inhibition of growth at 10 µM (LOX IMVI) was 44.9% and the GI50 (UACC-62 [3]) was 3.34 µM. For the same molecule, the TGI (UACC-62 [3]) was 27.8 µM, the CC50 (UACC-62 [3]; [11]) was 100 µM and the GI50 (HOP-92 [4]) was 1.77 µM. The TGI (HOP-92 [4]) was 15.8 µM, the CC50 (HOP-92 [4]; [11]) was 100 µM and the GI50 (MOLT-4) was 4.07 µM. It also gave a TGI (MOLT-4) of 25.8 µM, a CC50 (MOLT-4; [11]) of 100 µM and an inhibition of growth at 10 µM (Malme-3M) of 20.7%. For the same molecule, the inhibition of growth at 10 µM (SNB-19) was 24.9%, the GI50 (SF-539 [5]) was 10.5 µM and the TGI (SF-539 [5]) was 39.6 µM. The CC50 (SF-539 [5]; [11]) was 100 µM, the inhibition of growth at 10 µM (NCI-H522) was 50.2% and the GI50 (KM12) was 3.16 µM. It also gave a TGI (KM12) of 11 µM, a CC50 (KM12; [11]) of 100 µM and an inhibition of growth at 10 µM (RPMI-8226) of 69.1%. It also gave a GI50 (NCI-H23) of 3.23 µM, a TGI (NCI-H23) of 63.2 µM and a CC50 (NCI-H23; [11]) of 100 µM. For the same molecule, the inhibition of growth at 10 µM (ACHN) was 18.7%, the GI50 (NCI-H460) was 4.99 µM and the TGI (NCI-H460) was 28.6 µM. For the same molecule, the CC50 (NCI-H460; [11]) was 100 µM, the inhibition of growth at 10 µM (HCT-116 [6]) was 77.9% and the inhibition of growth at 10 µM (OVCAR-5 [7]) was 18.9%. The GI50 (HCT-116 [8]) was 3.33 µM, the TGI (HCT-116 [8]) was 13.5 µM and the CC50 (HCT-116 [8]; [11]) was 52.5 µM. For the same molecule, the inhibition of growth at 10 µM (HOP-92 [9]) was 93.3%, the inhibition of growth at 10 µM (T47D) was 48% and the inhibition of growth at 10 µM (SK-MEL-28) was 17.3%. The GI50 (SF-295) was 5.98 µM, the TGI (SF-295) was 42.9 µM and the CC50 (SF-295; [11]) was 100 µM. The inhibition of growth at 10 µM (UACC-62 [10]) was 57.7%, the inhibition of growth at 10 µM (MDA-MB-435) was 101% and the inhibition of growth at 10 µM (A549) was 30.3%. It also gave an inhibition of growth at 10 µM (DU-145) of 17.8%, an inhibition of growth at 10 µM (SK-OV-3) of 35.2% and a GI50 (PC-3) of 3.71 µM. It also gave a TGI (PC-3) of 100 µM and a CC50 (PC-3; [11]) of 100 µM.
